Measurements: ChEMBL document CHEMBL3877293, “Synthesis and Antineoplastic Evaluation of Novel Unsymmetrical 1,3,4-Oxadiazoles” (J Med Chem, 2016)
pIC50: −log10 of the molar value. Calls of active or inactive are those of the source. The rule behind the calls is not given here.

Assays:
[1] = Cell cycle arrest in human NB1 hTERT cells assessed as S phase accumulation at 1 uM after 24 hrs by propidium iodide staining based flow cytometry (reference value: 11.8%); format: functional
[2] = Cell cycle arrest in human NB1 hTERT cells assessed as sub G1 phase accumulation at 1 uM after 72 hrs by propidium iodide staining based flow cytometry relative to control; format: functional
[3] = Cell cycle arrest in human A549 cells assessed as subG1 phase accumulation at 1 uM after 24 hrs by propidium iodide staining based flow cytometry relative to DMSO control; format: functional
[4] = test system: MCF7; experiment: Antiproliferative activity against human MCF7 cells at 0.5 uM after 72 hrs in presence of MRP1 inhibitor reversan by XTT assay relative to control; format: functional, cell-based
Summary of the method: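 Mcf7 cells treated after 24 h for 72 h at 37 °C, 5% CO2 with test compound at 0.5 μM alone or combined with harmine (1, 3, 5 μM) or reversan (5, 15, 25 μM). XTT was added for 4 h at 37 °C, absorbance read at 490 nm, and viability compared with control.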

[5] = Cell cycle arrest in human A549 cells assessed as G1 phase accumulation at 1 uM after 24 hrs by propidium iodide staining based flow cytometry (reference value: 65.4 +/- 1.84%); format: functional
[6] = Cell cycle arrest in human MCF7 cells assessed as G1 phase accumulation at 1 uM treated for 24 hrs followed by compound washout measured after 24 hrs by propidium iodide staining based flow cytometry (reference value: 61.4%); format: functional
[7] = Cell cycle arrest in human NCI-H1299 cells assessed as G1 phase accumulation at 1 uM after 24 hrs by propidium iodide staining based flow cytometry (reference value: 61.2 +/- 1.69%); format: functional
[8] = Antiproliferative activity against human T98G cells after 72 hrs by XTT assay; format: functional, cell-based
Summary of the method: (§1)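 Cells plated at 1500–2000 per well by doubling time, treated after 24 h with a concentration series in six triplicate wells, and incubated 72 h without a medium change. XTT reagent was then added for 4 h at 37 °C and absorbance read at 490 nm. IC50 is the concentration halving absorbance versus untreated cells. Experiments run in triplicate.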

[9] = Cell cycle arrest in human NB1 hTERT cells assessed as G1 phase accumulation at 1 uM after 72 hrs by propidium iodide staining based flow cytometry (reference value: 72.5%); format: functional
[10] = Cell cycle arrest in human SH-SY5Y cells assessed as subG1 phase accumulation at 1 uM after 24 hrs by propidium iodide staining based flow cytometry relative to DMSO control; format: functional
[11] = Antiproliferative activity against human RD cells after 72 hrs by XTT assay; format: functional, cell-based; summary of the method: as §1
[12] = Cell cycle arrest in human MCF7 cells assessed as G1 phase accumulation at 1 uM after 144 hrs by propidium iodide staining based flow cytometry (reference value: 65.9%); format: functional
[13] = test system: HeLa; experiment: Induction of apoptosis in human HeLa cells assessed as early apoptotic cells at 5 uM after 48 hrs by Annexin-V FITC/propidium iodide staining based flow cytometry (reference value: 1.6%); format: functional
[14] = Antiproliferative activity against human HeLa cells after 72 hrs by XTT assay; format: functional, cell-based; summary of the method: as §1
[15] = Antiproliferative activity against human A549 cells after 72 hrs by XTT assay; format: functional, cell-based; settings: A549, 72 h; summary of the method: as §1
[16] = Antiproliferative activity against human SH-SY5Y cells after 72 hrs by XTT assay; format: functional, cell-based; summary of the method: as §1
[17] = Induction of apoptosis in human NB-1 cells assessed as necrotic cells at 5 uM after 72 hrs by Annexin-V FITC/propidium iodide staining based flow cytometry (reference value: 0.2%); format: cell-based; settings: nb1, 72 h
[18] = Cell cycle arrest in human Kelly cells assessed as G1 phase accumulation at 1 uM after 24 hrs by propidium iodide staining based flow cytometry (reference value: 65.9 +/- 1.87%); format: functional
[19] = Antiproliferative activity against human IBR3-G SV40 cells after 72 hrs by XTT assay; format: functional, cell-based; settings: IBR3-G SV40, 72 h; summary of the method: as §1
[20] = test system: A549; experiment: Induction of apoptosis in human A549 cells assessed as necrotic cells at 5 uM after 72 hrs by Annexin-V FITC/propidium iodide staining based flow cytometry (reference value: 1.6%); format: functional
[21] = Cell cycle arrest in human MCF7 cells assessed as G1 phase accumulation at 1 uM after 24 hrs by propidium iodide staining based flow cytometry (reference value: 54.1 +/- 1.52%); format: functional
[22] = Cell cycle arrest in human A549 cells assessed as S phase accumulation at 1 uM after 24 hrs by propidium iodide staining based flow cytometry (reference value: 7.6 +/- 0.63%); format: functional
[23] = Antiproliferative activity against human NB1 hTERT cells after 72 hrs by XTT assay; format: functional, cell-based; summary of the method: as §1
[24] = test system: HeLa; experiment: Cytotoxicity against human HeLa cells assessed as inhibition of colony formation after 2 weeks by crystal violet staining based assay; format: functional, cell-based
Summary of the method: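 HeLa seeded at 100-200 cells/well in six-well plates and treated with 0.3 or 0.03 μM compound (DMSO control). Medium with compound changed every 3 days for about two weeks, until control colonies were visible. Colonies fixed and stained with 6.0% glutaraldehyde/0.5% crystal violet for 30 min, then counted against control. Done in triplicate.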

[25] = Cell cycle arrest in human NB-1 cells assessed as G1 phase accumulation at 1 uM after 48 hrs by propidium iodide staining based flow cytometry (reference value: 85.9%); settings: nb1, 48 h
[26] = test system: SH-SY5Y; experiment: Disruption of beta-tubulin network in human SH-SY5Y cells assessed as apoptotic nuclei at 1 uM after 24 hrs by DAPI staining based immunofluorescence microscopic analysis; format: cell-based
Summary of the method: (§2)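 Cells seeded on glass coverslips (1 x 10^5/well), treated 24 h, fixed in 4% paraformaldehyde 15 min, permeabilized with 0.5% Triton X-100, blocked in 5% BSA/PBS, stained overnight at 4 °C with anti-β-tubulin (1:200) then fluorescent secondary antibody; nuclei counterstained with DAPI; microtubule organization and nuclear morphology examined by fluorescence microscopy.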

[27] = test system: SH-SY5Y; experiment: Disruption of beta-tubulin network in human SH-SY5Y cells assessed as shorter microtubule bundles around nuclei at 1 uM after 24 hrs by DAPI staining based immunofluorescence microscopic analysis; format: cell-based; summary of the method: as §2
[28] = Cell cycle arrest in human MCF7 cells assessed as S phase accumulation at 1 uM after 24 hrs by propidium iodide staining based flow cytometry (reference value: 21.7 +/- 1.42%); format: functional
[29] = test system: MCF7; experiment: Increase in p53 expression in human MCF7 cells at 1 uM after 24 hrs by immunoblot method relative to control; format: functional
Summary of the method: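 After 24 h treatment at 1 μM, cells lysed in Tris pH 8/NaCl/glycerol/NP-40/EDTA buffer with protease inhibitors. Equal lysate amounts run on 10% SDS gels, blotted to nitrocellulose, probed for p53 with GAPDH as loading control, detected by enhanced chemiluminescence. Bands quantified by densitometry against GAPDH and compared with untreated cells; three independent experiments.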

[30] = Cell cycle arrest in human RD cells assessed as G2/M phase accumulation at 1 uM after 24 hrs by propidium iodide staining based flow cytometry (reference value: 28.9 +/- 1.93%); format: functional
[31] = Cell cycle arrest in human RD cells assessed as subG1 phase accumulation at 1 uM after 24 hrs by propidium iodide staining based flow cytometry relative to DMSO control; format: functional

Cc1[nH]c2c(c1-c1nnc(-c3ccccc3)o1)Cc1ccccc1-2
Activity [1]: 12.3%
Activity [2]: 25.3%
Activity [3]: 13.8%
Activity [4]: Active
Activity [5]: 11.4%
Activity [6]: 56.8%
Activity [7]: 17.8%
pIC50 [8]: 7.22
Activity [9]: 45.6%
Activity [10]: 15.7%
pIC50 [11]: 7.22
Activity [12]: 14.5%
Activity [13]: 4.6%
pIC50 [14]: 7.30
pIC50 [15]: 6.62
pIC50 [16]: 7.15
Activity [17]: 0.8%
Activity [18]: 34.3%
pIC50 [19]: 6.68
Activity [20]: 4.6%
Activity [21]: 15.7 to 30.1%
Activity [22]: 9.5%
pIC50 [23]: 6.89
inhibition [24]: Dose-dependent effect
Activity [25]: 82.6%
Activity [26]: Active
Activity [27]: Active
Activity [28]: 6.3 to 10.4%
fold change (FC) [29]: 2 - 3
Activity [30]: 46.4%
Activity [31]: 6.1%
